Bioassay records from PubChem BioAssay.
M1 ag: M1 muscarinic receptor agonists, primary screen, CHO-M1 cells, Fluo-4 calcium, agonist mode; Muscarinic acetylcholine receptor M1; Fluo-4 calcium fluorescence; hits give high values; B-score at 10 µM; 3% of 64,000 active; AID 626, 2007;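 active = fluorescence rise, raw or as B-score row- and column-corrected plate score, outside the 99.7% band of its plate's samples, either direction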
M1 antagonist: antagonists of rat M1 muscarinic receptor. B-score at 10 µM. Muscarinic acetylcholine receptor M1 (Rattus norvegicus), P08482. AID 628, 2007. 3.4% of 64,000 active. CHO-M1 cells, Fluo-4 calcium, ACh EC80 antagonist mode; hits give low values;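 active = calcium fluorescence response, raw or row-and-column corrected B-score, differing from the plate sample mean either way at a set confidence level, mostly lower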
Target sequence (P08482 whole entry, looked up): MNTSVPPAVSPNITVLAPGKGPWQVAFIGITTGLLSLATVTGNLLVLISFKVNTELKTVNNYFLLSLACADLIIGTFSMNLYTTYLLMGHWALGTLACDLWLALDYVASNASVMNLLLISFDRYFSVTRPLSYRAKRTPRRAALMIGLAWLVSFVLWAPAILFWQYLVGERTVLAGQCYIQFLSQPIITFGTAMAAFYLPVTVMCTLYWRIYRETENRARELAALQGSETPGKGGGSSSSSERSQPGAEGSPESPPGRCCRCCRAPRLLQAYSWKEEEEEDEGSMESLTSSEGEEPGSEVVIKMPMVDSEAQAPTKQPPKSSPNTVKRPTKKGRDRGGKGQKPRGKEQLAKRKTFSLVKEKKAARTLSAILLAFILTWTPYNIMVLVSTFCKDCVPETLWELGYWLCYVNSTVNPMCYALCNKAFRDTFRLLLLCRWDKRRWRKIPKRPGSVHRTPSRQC
D1 allo mod: D1 CRE-luciferase signal change, two-sided – cell-based, HEK293 D1, dopamine EC30, D1 allosteric modulator project, primary screen | dopamine EC30 potentiation; actives deviate in either direction | B-score at 10 µM | 5.9% of 58,000 active;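 active = luminescence count or its row- and column-corrected plate score outside the 99.7% band of the plate's sample wells, on either side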
SF-1 act: activators of human SF-1, primary screen, cell-based, CHO-K1, Gal4-SF-1 LBD, luciferase luminescence; Steroidogenic factor 1 (Homo sapiens), Q13285; CHO-K1 Gal4-SF-1 LBD luciferase reporter; % increase over DMSO SF-1-specific signal; activation, % at 10 µM; 1.9% of 65,000 active;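 active = activation above the mean activation of all tested compounds plus 3 SD, cut at about 50% in these data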
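Material: CHO-K1 cells with Gal4–hSF-1 LBD chimera plus Gal4-driven luciferase / Input: 4,000 CHO-K1 cells per well / Incubation: compound exposure 20 h at 37 °C / Signal: luminescence read 15 min after SteadyLite luciferase reagent, after room-temperature equilibration / Read-out: percent activation versus DMSO / Benchmarks: DMSO negative control and −SF1 background wells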
HePTP inh: inhibitors of human HePTP phosphatase, primary screen, biochemical, absorbance, leukemia target | Tyrosine-protein phosphatase non-receptor type 7 (Homo sapiens), P35236 | recombinant HePTP phosphatase activity, OD absorbance | inhibition, % at 20 µM | 0.64% of 110,000 active; in the data active = inhibition above about 50%
RORA act: activators of orphan receptor RORA, primary screen, cell-based, luminescence. AID 560, 2006. 1.5% of 65,000 active. CHO-K1 Gal4-RORA LBD luciferase reporter; percent increase over mock-subtracted basal signal. activation, % at 10 µM. Nuclear receptor ROR-alpha (Homo sapiens), P35398;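 active = activation above the mean of all tested compounds plus 3 SD, cut at about 49% in these data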
D1 PAM confirm: D1 receptor positive allosteric modulators, retest, confirmation, cell-based, HEK293 D1, CRE-luciferase, duplicate. luminescence at 10 µM. shares compounds with D1 allo mod. dopamine EC30 potentiation; hits give high values. 88% of 2,200 active;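 active = luminescence in either of two replicates above the same-plate mean plus 3 SD of the low-dose dopamine control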
D1 no dopamine: D1 receptor agonism without dopamine, confirmation, mechanism study for D1 allosteric modulator project, cell-based, HEK293 D1, CRE-luciferase, secondary assay 1; shares compounds with D1 allo mod; luminescence, no dopamine; hits give high values; luminescence at 10 µM; 0.8% of 1,900 active; AID 646, 2007; in the data active = luminescence above about 3900
Isoprot counter: counter-screen for D1 modulators: isoproterenol response in HEK293 cells; shares compounds with D1 allo mod; HEK293 D1 CRE-luciferase, isoproterenol EC30 counter-screen; calls only at 10 µM; 63% of 2,200 active; AID 647;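 active = luminescence in either replicate above plate mean of wells with a partly effective reference agonist dose plus 3 SD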;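 also: isoproterenol raises cAMP through native beta-adrenoceptor Gs so signal bypasses D1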
Hits are given with their value. Sampled rows, rich in hits. Any-hit rate of the full collection: about 8.2%.

`COc1ccc(-c2cc3nc(C4CCN(C(=O)OC(C)(C)C)CC4)c(C(=O)O)cn3n2)cc1` gave M1 ag inactive, M1 antagonist inactive, D1 allo mod 9.2, SF-1 act inactive, HePTP inh inactive, RORA act inactive, D1 PAM confirm 14492, D1 no dopamine inactive and Isoprot counter active.
Screening Cn1c(=O)c2c(nc(NCc3ccc4c(c3)OCO4)n2Cc2ccccc2F)n(C)c1=O returned M1 ag inactive, M1 antagonist inactive, D1 allo mod 4.7, SF-1 act inactive, HePTP inh inactive, RORA act inactive, D1 PAM confirm 6940, D1 no dopamine inactive and Isoprot counter active.
Screening OC1CCCN(c2c3c(nc4cc(-c5cccc(Cl)c5)nn24)CCC3)C1 (stereo not given) returned M1 ag inactive, M1 antagonist inactive, D1 allo mod 3.3, SF-1 act inactive, HePTP inh inactive, RORA act inactive, D1 PAM confirm 16460, D1 no dopamine inactive and Isoprot counter active.
CCCc1[nH]nc2c1C1(CCN(C(=O)OCc3ccccc3)CC1)C(C#N)=C(N)O2 was read as M1 ag inactive, M1 antagonist inactive, D1 allo mod 2.5, SF-1 act inactive, HePTP inh inactive, RORA act inactive, D1 PAM confirm 8040, D1 no dopamine inactive and Isoprot counter active.
`Cc1cc(C)c(C#N)c(SCC2COc3ccccc3O2)n1` (stereo not given) gave M1 ag inactive, M1 antagonist inactive, D1 allo mod inactive, SF-1 act inactive, HePTP inh inactive and RORA act inactive.
Cc1ccc(-c2nn(C)c(=O)c3ccccc23)cc1S(=O)(=O)NCCO was read as M1 ag inactive, M1 antagonist inactive, D1 allo mod 4.14, SF-1 act inactive, HePTP inh inactive, RORA act inactive, D1 PAM confirm 6200, D1 no dopamine inactive and Isoprot counter inactive.
Screening COc1ccc(-c2noc(CSc3nnc(-c4ccncc4)n3-c3ccc(F)cc3)n2)cc1OC returned M1 ag inactive, M1 antagonist inactive, D1 allo mod 4.59, SF-1 act inactive, HePTP inh inactive, RORA act inactive, D1 PAM confirm 10824, D1 no dopamine inactive and Isoprot counter inactive.
For N#Cc1c(/N=C/c2ccccc2Cl)sc2c1CCCC2 the results were HePTP inh inactive.
`CC(NC(=O)Cn1nc(C(=O)O)c2ccccc2c1=O)c1ccccc1` (stereo not given) gave M1 ag inactive, M1 antagonist inactive, D1 allo mod inactive, SF-1 act inactive, HePTP inh inactive and RORA act inactive.
For C=CCn1c2ccccc2c2nnc(SCN3C(=O)c4ccccc4C3=O)nc21 the results were M1 ag inactive, M1 antagonist inactive, D1 allo mod 9.91, HePTP inh inactive, D1 PAM confirm 16236, D1 no dopamine inactive and Isoprot counter active.
`Cc1nn2c3c(cnc2c1-c1ccccc1)C(=O)CC(c1ccco1)C3` (stereo not given) gave M1 ag inactive, M1 antagonist inactive, D1 allo mod inactive, SF-1 act inactive, HePTP inh inactive and RORA act inactive.
O=C(CCC1CCCCC1)N1CCN(c2cccc(Cl)c2)CC1 was read as HePTP inh inactive.
Cc1cc(C)n(-c2nc3ccccc3c3nc(C)nn23)n1 was read as M1 ag inactive, M1 antagonist inactive, D1 allo mod 9.6, SF-1 act inactive, HePTP inh inactive, RORA act inactive, D1 PAM confirm 13408 and Isoprot counter active.
COCCn1c(NCc2ccccc2)nc2c1c(=O)[nH]c(=O)n2C was read as M1 ag inactive, M1 antagonist inactive, D1 allo mod inactive, SF-1 act inactive, HePTP inh inactive and RORA act inactive.
Screening Cc1noc(C)c1CSc1nnc2scc(-c3ccc(Cl)cc3)n12 returned M1 ag inactive, M1 antagonist inactive, D1 allo mod 7.8, SF-1 act inactive, HePTP inh inactive, RORA act inactive, D1 PAM confirm 18508, D1 no dopamine inactive and Isoprot counter active.
`Clc1ccccc1-c1nc(NCc2ccccc2)c2ccccc2n1` gave HePTP inh inactive.
For COc1cc(C(=O)Nc2cc(Cl)cc(Cl)c2)cc(OC)c1OC the results were HePTP inh inactive.
Screening COc1cc2c(cc1OC)C1=C(C#N)COCN1CC2 returned M1 ag inactive, M1 antagonist inactive, D1 allo mod 15, SF-1 act inactive, HePTP inh inactive, RORA act inactive, D1 PAM confirm 9624, D1 no dopamine inactive and Isoprot counter active.
Screening COc1cc(C2c3sc(=O)[nH]c3SC3C4CCC(C4)C23)ccc1O (stereo not given) returned M1 ag inactive, M1 antagonist inactive, D1 allo mod 8.5, SF-1 act inactive, HePTP inh inactive, RORA act inactive, D1 PAM confirm 18840, D1 no dopamine inactive and Isoprot counter active.
COc1ccc(-c2cc(C(F)(F)F)nc(SCC(=O)NCc3ccco3)n2)cc1OC was read as M1 ag inactive, M1 antagonist inactive, D1 allo mod 13, SF-1 act inactive, HePTP inh inactive, RORA act inactive, D1 PAM confirm 18992, D1 no dopamine inactive and Isoprot counter active.
`COc1cccc(-c2noc(CCC(=O)Nc3cccnc3)n2)c1` gave M1 ag inactive, M1 antagonist inactive, D1 allo mod inactive, SF-1 act inactive, HePTP inh inactive and RORA act inactive.
CNc1nc(Nc2ccc(C(C)=O)cc2)nc(OC(C(F)(F)F)C(F)(F)F)n1 was read as M1 ag inactive, M1 antagonist inactive, D1 allo mod 21, HePTP inh inactive, D1 PAM confirm 17924, D1 no dopamine inactive and Isoprot counter active.
NC(=O)C1CCN(C(=O)CCc2ccccc2)CC1 was read as HePTP inh inactive.
